A selection: hits, their analogues and other compounds. The true share with any hit is near 4.7%.
Jurkat NFkB inh – inhibitors of the PMA/ionomycin-induced NF-kB reporter in Jurkat cells. 0.53% of 330,000 active. PMA/ionomycin-induced NF-kB luciferase reporter, luminescence. AID 435003. inhibition, % at 4 µM; in the data active = inhibition above about 50%
Mdm2 MdmX PPI – human Mdm2/MdmX binding inhibition; O15151+Q00987; SaOS-2 split-luciferase Mdm2/MdmX complementation, luminescence; inhibition, % at 8 µM; 3% of 330,000 active;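 active = inhibition of at least 50% at 8 µM in the primary screen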
VIM-2 inhibitor – blocks Pseudomonas aeruginosa VIM-2 metallo-beta-lactamase | purified VIM-2, nitrocefin hydrolysis, epi-absorbance fluorescence | 0.89% of 290,000 active | AID 1527 | inhibition, % at 5.6 µM;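 active = inhibition above the mean of all tested compounds plus 3 SD, cutoff set per screening run, cut at about 7.5% in these data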;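 also: red hydrolysis product quenches plate fluorescence so inhibitors raise well fluorescence; 0% = enzyme with DMSO and 100% = DMSO without enzyme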
697 NFkB inh – lowers PMA/ionomycin-induced NF-kB signal in 697 B cells | 697 B-cell NF-kB luciferase reporter, 16 h | inhibition, % at 4 µM | 0.33% of 330,000 active | AID 435022; in the data active = inhibition above about 35%
aSyn 5UTR inh – 5' untranslated region of α-synuclein, MLPCN primary screen. alpha-synuclein 5'UTR reporter, inhibitor activity. inhibition, % (tested at 7.5 µM). 0.82% of 300,000 active; in the data active = inhibition above about 60%;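 also: H4 neuroglioblastoma cells stably carrying SNCA 5'UTR luciferase fusion; 0% = DMSO wells and 100% = positive control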
IMP-1 inhibitor – inhibitors of Pseudomonas aeruginosa IMP-1 metallo-beta-lactamase | inhibition, % at 5.6 µM | 0.45% of 290,000 active | purified IMP-1, nitrocefin hydrolysis, epi-absorbance fluorescence;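 active = inhibition above the mean plus 3 SD of all compounds in the same screening run, cut at about 4.5% in these data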;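 also: 0% = IMP-1 with DMSO and 100% = DMSO wells lacking enzyme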
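System: purified IMP-1 / Input: IMP-1 dispensed at 0.2 nM / Medium: 50 mM HEPES pH 7.1, 50 µM ZnSO4, 0.05% Brij 35 / Timing: 15 min enzyme–compound preincubation, then 25 min nitrocefin reaction, 25 °C / Technique: plate fluorescence quenching by hydrolysis product, ex 480/em 530 nm / Repeats: singlicate testing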
* = called active by the depositor; · = not tested or not shown.

SMILES	Jurkat NFkB inh	Mdm2 MdmX PPI	VIM-2 inhibitor	697 NFkB inh	aSyn 5UTR inh	IMP-1 inhibitor
Cc1ccc(O)c(Nc2c3ccccc3nc3ccccc23)c1	14	39	9.2*	-16	-9	-3
N/C(=N\OC(=O)c1ccc(Cl)cc1)c1ccccn1	-112	-29	-2	-113	63*	-1
COc1ccc(-c2cc(C(F)(F)F)n3ncc(C(=O)NCc4ccco4)c3n2)cc1	-21	25	8.2*	-9	-8	-4
N=c1n(CCN2CCOCC2)c2ccccc2n1CC(O)COc1ccccc1 (stereo unspecified)	-7	16	-2	-11	4	-1
CCOc1ccc(-c2nnc3n2N=C(c2ccc(OC)cc2)CS3)cc1	38	38	-3	10	20	-6
Cc1occc1C(=O)Nc1nnc(C(F)(F)F)s1	-1	-11	1	-11	-9	-2
Cc1ccc(NC2=CC(=O)C(=O)c3ccccc32)cc1	-48	-7	-2	-48	103*	-7
CCOC(=O)N1CCN(C(=O)c2cccc(N3C(=O)NC4CC3(C)Oc3ccc(Cl)cc34)c2)CC1 (stereo unspecified)	6	24	-1	-19	0	-3
N#Cc1ccccc1CN1C(=O)c2ccccc2S1(=O)=O	1	13	-1	-3	-1	-1
COc1ccc(-c2c(-c3cc(OC)cc(OC)c3)n(C)c3ccc(-c4ccc(SC)cc4)cc23)cc1	-6	8	·	10	·	·
CC(C)(C)[C@H]1C=C(C(N)=O)O[C@@H](OCc2ccc(CO)cc2)C1	-6	23	-2	3	-20	-1
O=C(Oc1c(CN2CCOCC2)cc(Cl)c2cccnc12)c1ccccc1F	20	46	0	9	106*	-3
COC(=O)CCCNC(=O)CCc1nnc(-c2ccc(-c3ccccc3)cc2)o1	·	·	-2	·	77*	-2
O=C(N/N=C/c1ccc(Br)s1)c1ccc([N+](=O)[O-])cc1	-11	22	-1	4	84*	-3
CSc1nc2sc3c(c2c2nncn12)CCC3	5	13	11*	29	7	-1
CC(NC(=O)COC(=O)c1ccc2c(c1)S(=O)(=O)N=C1CCCCCN12)C12CC3CC(CC(C3)C1)C2 (stereo unspecified)	-18	2	-1	13	68*	-3
O=C1CCCc2oc3ccc(O)cc3c21	3	20	0	20	-19	-1
COC(=O)[C@@H](Cc1ccccc1)N(Cc1ccccc1)S(=O)(=O)N(Cc1ccccc1)[C@H](Cc1ccccc1)C(=O)OC	26	34	·	2	·	·
CCC(C(=O)Nc1cc(Cl)c(OC)cc1OC)c1ccccc1 (stereo unspecified)	3	-20	-1	29	-7	-2
CN(/N=C/c1cc(Br)cc(Br)c1O)c1cccc(C(F)(F)F)n1	-15	50	-2	19	70*	-3
COc1cccc(NC(=O)COc2ccc(C(=S)N3CCN(C)CC3)cc2OC)c1	24	3	8.3*	-2	0	1
O=c1oc(-c2ccccc2)nc2sc3c(c12)CCC3	14	-16	-1	-6	-52	0
O=C1CSC(c2ccccc2O)N1Cc1ccccc1 (stereo unspecified)	-12	19	-2	6	12	3
C/C(O)=c1/c(=O)nc2cccc3c2=c1c1ccccc1c3=O	-1	41	10*	11	35	4
CNS(=O)(=O)c1cc(-c2nnc(Nc3ccc(CC(N)=O)cc3)c3ccccc23)ccc1C	-16	4	0	-15	8	-2
SMILES	Jurkat NFkB inh	Mdm2 MdmX PPI	VIM-2 inhibitor	697 NFkB inh	aSyn 5UTR inh	IMP-1 inhibitor
N#CC1=C(S)N(c2ccccc2)C(c2ccc(-c3ccccc3Cl)o2)NC1=O (stereo unspecified)	11	23	2	21	-59	12*
NC(=S)N=Nc1ccc(NN=C(N)N)cc1	10	33	-1	3	68*	-4
COc1ccc(C2CC(c3ccccc3)=NN2C(=O)COC(=O)c2ccc(S(C)(=O)=O)cc2)cc1 (stereo unspecified)	-3	20	·	-2	25	·
Cn1c2ccccc2c2nnc(SCC(N)=O)nc21	-6	-1	8.0*	10	3	-3
COc1ccc(-c2cn[nH]c2-c2ccc(O)cc2O)cc1OC	-3	35	-3	11	10	-3
Cc1noc(C)c1CSCC(=O)Nc1ccc(S(=O)(=O)C(F)F)cc1	-2	8	·	-6	7	·
O=C1C=C(O)c2cccc(O)c2C1=O	15	-1	·	13	·	·
CC(C)(C)c1nnc(N/N=C/c2cc(Br)ccc2O)n(N)c1=O	·	·	-3	·	116*	-3

Source: PubChem BioAssay
